# Assay results taken from ChEMBL document CHEMBL2346664, “Synthesis, characterization and in vitro anticancer evaluation of novel 1,2,4-triazolin-3-one derivatives” (2013).
# Key:
# Format in all cases: functional
# [1] = test system: UACC-62; test: Growth inhibition of human UACC62 cells after 48 hrs by sulforhodamine B assay; conditions: UACC-62, 48 h
# [2] = Growth inhibition of human HCC2998 cells assessed as cell growth at 10 '-8 M after 48 hrs by sulforhodamine B assay; conditions: HCC 2998, 48 h, read-out: Activity
# [3] = test system: SR; test: Growth inhibition of human SR cells assessed as cell growth at 10 '-7 M after 48 hrs by sulforhodamine B assay; conditions: read-out: Activity
# [4] = Growth inhibition of human Hs 578T cells after 48 hrs by sulforhodamine B assay
# In short: (§1)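 NCI 60-cell-line five-dose screen. Cells were plated at 5,000–40,000/well by doubling time and grown 24 h at 37 °C, 5% CO2. Time-zero plates were TCA-fixed. Drug from DMSO stock was tested at 0.01, 0.1, 1, 10 and 100 µM final for 48 h continuous exposure. Read-out was SRB at 515 nm. GI50 is the concentration giving 50% reduction in net protein increase versus untreated control.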
# [5] = test system: OVCAR-5; test: Growth inhibition of human OVCAR5 cells assessed as cell growth at 10 '-8 M after 48 hrs by sulforhodamine B assay; conditions: OVCAR-5, 48 h, read-out: Activity
# [6] = test system: TK-10; test: Growth inhibition of human TK10 cells assessed as cell growth at 10 '-6 M after 48 hrs by sulforhodamine B assay; conditions: TK-10, 48 h, read-out: Activity
# [7] = test system: UACC-257; test: Growth inhibition of human UACC257 cells after 48 hrs by sulforhodamine B assay; conditions: UACC-257, 48 h
# In short: (§2)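 NCI 60-cell-line five-dose screen over 0.01, 0.1, 1, 10 and 100 µM, with 48 h continuous exposure at 37 °C and 5% CO2 after 24 h pre-incubation (5,000–40,000 cells/well). Cells were TCA-fixed (10% final for adherent, 16% for suspension), stained with SRB and read at 515 nm. GI50 was solved from [(Ti−Tz)/(C−Tz)]×100 = 50 against time-zero plates.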
# [8] = test system: UACC-257; test: Growth inhibition of human UACC257 cells assessed as growth inhibition at 10 uM after 48 hrs by sulforhodamine B assay; conditions: UACC-257, 48 h, read-out: GI
# [9] = test system: U-251; test: Growth inhibition of human U251 cells assessed as cell growth at 10 '-8 M after 48 hrs by sulforhodamine B assay; conditions: U-251, 48 h, read-out: Activity
# [10] = test system: OVCAR-4; test: Growth inhibition of human OVCAR4 cells after 48 hrs by sulforhodamine B assay; conditions: OVCAR-4, 48 h; in short: as §2
# [11] = test system: MDA-MB-435; test: Growth inhibition of human MDA-MB-435 cells after 48 hrs by sulforhodamine B assay; conditions: MDA-MB-435, 48 h; in short: as §1
# [12] = test system: HL-60(TB); test: Growth inhibition of human HL-60(TB) cells assessed as cell growth at 10 '-5 M after 48 hrs by sulforhodamine B assay; conditions: HL-60, 48 h, read-out: Activity
# In short: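 Five-dose NCI protocol with final concentrations of 0.01–100 µM and drug diluted from a DMSO stock (400× the top concentration) in medium with gentamicin. Cells were pre-incubated 24 h, then exposed 48 h at 37 °C. Suspension cells were fixed with 16% final TCA, SRB-stained and read at 515 nm. Percentage growth at each level was [(Ti−Tz)/(C−Tz)]×100, or [(Ti−Tz)/Tz]×100 when Ti < Tz.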
# [13] = test system: UO-31; test: Growth inhibition of human UO31 cells after 48 hrs by sulforhodamine B assay; conditions: UO-31, 48 h
# [14] = test system: LOX IMVI; test: Growth inhibition of human LOXIMVI cells assessed as cell growth at 10 '-7 M after 48 hrs by sulforhodamine B assay; conditions: read-out: Activity
# [15] = Growth inhibition of human Hs 578T cells assessed as growth inhibition at 10 uM after 48 hrs by sulforhodamine B assay; conditions: read-out: GI
# [16] = test system: RXF 393; test: Growth inhibition of human RXF393 cells assessed as cell growth at 10 '-6 M after 48 hrs by sulforhodamine B assay; conditions: RXF 393, 48 h, read-out: Activity
# [17] = test system: K562; test: Growth inhibition of human K562 cells assessed as cell growth at 10 '-8 M after 48 hrs by sulforhodamine B assay; conditions: K562, 48 h, read-out: Activity
# [18] = test system: MOLT-4; test: Growth inhibition of human MOLT4 cells after 48 hrs by sulforhodamine B assay; conditions: MOLT-4, 48 h; in short: as §1
# [19] = test system: KM12; test: Growth inhibition of human KM12 cells assessed as cell growth at 10 '-5 M after 48 hrs by sulforhodamine B assay; conditions: KM12, 48 h, read-out: Activity
# [20] = test system: HCT-116; test: Growth inhibition of human HCT116 cells assessed as cell growth at 10 '-5 M after 48 hrs by sulforhodamine B assay; conditions: HCT-116, 48 h, read-out: Activity
# [21] = test system: SK-MEL-5; test: Growth inhibition of human SK-MEL-5 cells assessed as cell growth at 10 '-4 M after 48 hrs by sulforhodamine B assay; conditions: SK-MEL-5, 48 h, read-out: Activity
# [22] = test system: A498; test: Growth inhibition of human A498 cells after 48 hrs by sulforhodamine B assay; conditions: A498, 48 h
# In short: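 NCI 60-cell-line five-dose screen at 0.01, 0.1, 1, 10 and 100 µM final. Cells were plated at 5,000–40,000/well and grown 24 h at 37 °C, 5% CO2, then exposed to drug continuously for 48 h. Adherent cells were fixed with cold TCA (10% final) and stained with SRB; absorbance read at 515 nm. GI50 is the concentration where [(Ti-Tz)/(C-Tz)]×100 = 50, with Tz plates fixed at drug addition.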
# [23] = test system: SNB-19; test: Growth inhibition of human SNB19 cells assessed as cell growth at 10 '-5 M after 48 hrs by sulforhodamine B assay; conditions: SNB-19, 48 h, read-out: Activity
# [24] = test system: COLO 205; test: Growth inhibition of human COLO205 cells assessed as cell growth at 10 '-6 M after 48 hrs by sulforhodamine B assay; conditions: COLO 205, 48 h, read-out: Activity
# In short: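 In the same five-dose SRB screen (48 h, 37 °C, 5% CO2), percentage growth was computed at each concentration from time-zero (Tz), control (C) and treated (Ti) absorbances. The formula was [(Ti−Tz)/(C−Tz)]×100 when Ti ≥ Tz, or [(Ti−Tz)/Tz]×100 when Ti < Tz.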
# [25] = test system: HOP-62; test: Growth inhibition of human HOP62 cells assessed as cell growth at 10 '-8 M after 48 hrs by sulforhodamine B assay; conditions: HOP-62, 48 h, read-out: Activity
# [26] = read-out: LD50 (the source's name)
smiles,measurement,setting,value
Cc1cc(=O)oc2cc(OCCn3c(C)nn(-c4ccc(Cl)cc4)c3=O)ccc12,GI50,[1],1990 nM
same,TGI,[1],> 1000 nM
same,CC50,[1]; [26],> 1000 nM
same,growth at 0.01 µM,[2],95%
same,growth at 0.1 µM,[3],99%
same,GI50,[4],2820 nM
same,TGI,[4],> 1000 nM
same,CC50,[4]; [26],> 1000 nM
same,growth at 0.01 µM,[5],105%
same,growth at 1 µM,[6],114%
same,TGI,[7],> 1000 nM
same,CC50,[7]; [26],> 1000 nM
same,inhibition of growth at 10 µM,[8],77.5%
same,growth at 0.01 µM,[9],98%
same,GI50,[10],2680 nM
same,CC50,[10]; [26],> 1000 nM
same,GI50,[11],2690 nM
same,TGI,[11],8370 nM
same,CC50,[11]; [26],> 1000 nM
same,growth at 10 µM,[12],-1%
same,GI50,[13],1270 nM
same,TGI,[13],> 1000 nM
same,CC50,[13]; [26],> 1000 nM
same,growth at 0.1 µM,[14],88%
same,inhibition of growth at 10 µM,[15],65.2%
same,growth at 1 µM,[16],75%
same,growth at 0.01 µM,[17],107%
same,GI50,[18],4710 nM
same,TGI,[18],> 1000 nM
same,CC50,[18]; [26],> 1000 nM
same,growth at 10 µM,[19],21%
same,growth at 10 µM,[20],21%
same,growth at 100 µM,[21],4%
same,GI50,[22],1130 nM
same,TGI,[22],3190 nM
same,CC50,[22]; [26],> 1000 nM
same,growth at 10 µM,[23],39%
same,growth at 1 µM,[24],89%
same,growth at 0.01 µM,[25],101%
